Drawing on ChEMBL document CHEMBL2163314, “Potent aminocyclitol glucocerebrosidase inhibitors are subnanomolar pharmacological chaperones for treating gaucher disease” (J Med Chem, 2012), this text covers inhibition, IC50 and Ratio for nine molecules.

One experiment deals with Saccharomyces cerevisiae. As to the kind of experiment: Inhibition of bakers yeast alpha-glucosidase at100 uM.
Another experiment relates to Oryza sativa. As to the kind of experiment: Inhibition of rice alpha-glucosidase at 100 uM.
The target of experiment [1] is Alpha-galactosidase (Coffea arabica) (UniProt Q42656). As to the kind of experiment: Inhibition of green coffee beans alpha-galactosidase at 100 uM.
For experiment [2], the target named is T1, Lysosomal acid glucosylceramidase (Homo sapiens, UniProt P04062).
T1 sequence (P04062 whole entry): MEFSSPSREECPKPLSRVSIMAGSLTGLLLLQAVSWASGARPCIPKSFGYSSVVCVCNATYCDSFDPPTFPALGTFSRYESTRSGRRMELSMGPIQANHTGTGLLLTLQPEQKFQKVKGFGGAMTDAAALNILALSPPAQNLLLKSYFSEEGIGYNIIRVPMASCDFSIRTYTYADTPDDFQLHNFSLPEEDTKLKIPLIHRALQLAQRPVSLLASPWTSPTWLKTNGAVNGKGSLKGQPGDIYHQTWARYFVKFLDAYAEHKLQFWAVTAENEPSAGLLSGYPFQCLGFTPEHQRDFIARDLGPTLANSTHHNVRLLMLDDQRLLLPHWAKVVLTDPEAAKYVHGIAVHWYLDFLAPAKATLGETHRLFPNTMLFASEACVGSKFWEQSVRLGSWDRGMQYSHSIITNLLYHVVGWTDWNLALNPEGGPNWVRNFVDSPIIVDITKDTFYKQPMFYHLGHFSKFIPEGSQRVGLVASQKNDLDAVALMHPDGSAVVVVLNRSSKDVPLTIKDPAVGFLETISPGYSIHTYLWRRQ
As to the kind of experiment: Competitive inhibition of recombinant Imiglucerase using 4-methylumbelliferyl-beta-D-glucopyranoside as substrate preincubated for 30 mins before substrate addition at pH 5.2 by Dixon plot assay.

The target in experiment [3] is T1, Lysosomal acid glucosylceramidase. As to the kind of experiment: Competitive inhibition of recombinant Imiglucerase using 4-methylumbelliferyl-beta-D-glucopyranoside as substrate preincubated for 30 mins before substrate addition at pH 7.0 by Dixon plot assay.
For experiment [4], the target named is T2, Beta-galactosidase (Homo sapiens) (UniProt P16278).
T2 sequence (whole entry): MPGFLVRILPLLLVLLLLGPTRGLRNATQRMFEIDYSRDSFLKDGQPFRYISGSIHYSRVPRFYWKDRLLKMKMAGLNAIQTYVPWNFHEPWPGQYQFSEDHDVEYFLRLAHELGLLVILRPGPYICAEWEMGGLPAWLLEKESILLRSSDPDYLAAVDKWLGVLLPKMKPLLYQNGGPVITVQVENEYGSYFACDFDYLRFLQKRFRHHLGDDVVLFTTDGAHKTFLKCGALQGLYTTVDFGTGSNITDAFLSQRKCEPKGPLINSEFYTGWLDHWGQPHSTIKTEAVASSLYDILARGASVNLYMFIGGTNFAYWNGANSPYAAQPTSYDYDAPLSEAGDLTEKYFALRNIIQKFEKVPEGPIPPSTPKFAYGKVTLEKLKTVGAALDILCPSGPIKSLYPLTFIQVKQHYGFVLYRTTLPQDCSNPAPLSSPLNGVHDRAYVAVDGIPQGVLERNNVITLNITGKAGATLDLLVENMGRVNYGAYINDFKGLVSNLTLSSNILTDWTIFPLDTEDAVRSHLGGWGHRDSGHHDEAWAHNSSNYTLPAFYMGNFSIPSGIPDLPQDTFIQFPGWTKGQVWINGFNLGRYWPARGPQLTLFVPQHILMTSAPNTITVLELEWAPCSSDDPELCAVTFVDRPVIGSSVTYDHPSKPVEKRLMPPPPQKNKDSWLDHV
As to the kind of experiment: Inhibition of lysosomal beta-galactosidase in human fibroblast at 50 uM after 24 hrs. The procedure, abridged: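 Wild-type human fibroblasts (DMEM, 10% FBS, passages 14–30) were plated overnight, then exposed to compound in fresh medium for 24 h at 37 °C, 5% CO2. Lysosomal enzyme activity was then assayed in intact monolayers after the medium was removed. Triplicate determinations.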

For experiment [5], the target named is T1, Lysosomal acid glucosylceramidase. As to the kind of experiment: Competitive inhibition of recombinant Imiglucerase using 4-methylumbelliferyl-beta-D-glucopyranoside as substrate preincubated for 30 mins before substrate addition at pH 5.2 by Lineweaver-Burk plot assay.
The target in experiment [6] is T3, Lysosomal acid glucosylceramidase (Homo sapiens) (UniProt P04062).
T3 sequence (whole entry): T1 sequence (P04062 whole entry)
As to the kind of experiment: Inhibition of lysosomal beta-glucosidase in human fibroblast using 4-methylumbelliferyl-beta-D-glucopyranoside as substrate preincubated at 5 uM for 24 hrs before substrate addition measured after 2 hrs by fluorimetry. In a few lines:
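Wild-type human fibroblasts (DMEM, 10% FBS; passages 14–30) plated overnight, then compound in fresh medium for 24 h at 37 °C, 5% CO2. Intact washed monolayers given PBS plus 200 mM acetate pH 4.0 and 5 mM 4-MU-β-glucoside, 37 °C for 2 h. Stopped by lysis in glycine/NaOH pH 10.6. Fluorescence at 355/460 nm; triplicate.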

Experiment [7] deals with T2, Beta-galactosidase (Homo sapiens). As to the kind of experiment: Inhibition of lysosomal beta-galactosidase in human fibroblast at 5 uM after 24 hrs.
Experiment [8] has as its target T4, Ceramide glucosyltransferase (Mus musculus) (UniProt O88693).
T4 sequence (whole entry): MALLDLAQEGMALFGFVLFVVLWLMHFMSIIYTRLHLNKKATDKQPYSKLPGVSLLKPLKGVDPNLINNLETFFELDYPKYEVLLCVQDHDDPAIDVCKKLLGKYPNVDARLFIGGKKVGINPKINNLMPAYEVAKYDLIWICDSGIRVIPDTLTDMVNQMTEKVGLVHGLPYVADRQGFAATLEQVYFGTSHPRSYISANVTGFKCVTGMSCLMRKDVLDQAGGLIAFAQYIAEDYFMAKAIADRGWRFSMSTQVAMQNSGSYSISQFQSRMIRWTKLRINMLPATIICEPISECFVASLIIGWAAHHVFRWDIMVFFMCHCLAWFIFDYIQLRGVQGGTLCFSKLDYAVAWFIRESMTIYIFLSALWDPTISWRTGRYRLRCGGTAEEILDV
As to the kind of experiment: Inhibition of GCS activity in mouse tissue homogenate at 250 uM.

A short description of experiment [9]: Stabilization of recombinant imiglucerase at 1 uM at 48 degC after 60 mins by fluorimetry relative to incubation at 37 degC. The procedure, abridged:
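Imiglucerase (2 mg/mL aliquots) heated at 48 °C with compound, three concentrations. At set times, residual activity measured with 4 mM 4-MU-β-glucoside (McIlvaine pH 5.2, Triton X-100, taurocholate) after acetate-phosphate pH 5.0, 10 min at 37 °C. Read at 355/460 nm. Ratio is relative enzymatic activity, inhibitor vs control, taken at 60 min. Activity relative to unheated (37 °C) enzyme; triplicate.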

The source made the active and inactive calls. The calls are words filed in the database; no cut-off is given here. Bounds are passed on as bounds.

Alpha-galactosidase (Coffea arabica), sequence (Q42656 16-378 limits assumed): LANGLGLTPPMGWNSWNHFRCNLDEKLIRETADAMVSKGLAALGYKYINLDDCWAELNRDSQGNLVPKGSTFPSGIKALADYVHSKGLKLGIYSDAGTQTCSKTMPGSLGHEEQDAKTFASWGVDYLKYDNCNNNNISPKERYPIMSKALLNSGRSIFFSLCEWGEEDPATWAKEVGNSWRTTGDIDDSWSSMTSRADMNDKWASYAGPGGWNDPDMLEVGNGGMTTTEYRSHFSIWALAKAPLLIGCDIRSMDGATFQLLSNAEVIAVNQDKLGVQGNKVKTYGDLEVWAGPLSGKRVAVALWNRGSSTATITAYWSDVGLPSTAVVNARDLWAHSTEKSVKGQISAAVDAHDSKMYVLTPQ

As a reminder, the inhibition is how much of the control response was suppressed. In general, IC50 refers to the concentration at which inhibition is half-maximal. Regarding `CCCCCCCCCN[C@@H]1[C@H](O)[C@@H](O)[C@H](O)[C@@H](O)[C@@H]1O`, the inhibition result (in the experiment with Saccharomyces cerevisiae; with Oryza sativa; in experiment [1]; in experiment [4]) was “inactive” each time. Also, the IC50 was 52600 nM in experiment [2], 24900 nM in experiment [3] and 52600 nM in experiment [5].

With `CCCCCCCCCN[C@H]1[C@H](O)[C@@H](O)[C@H](O)[C@@H](O)[C@@H]1OCCCCCCCCC.Cl`, the inhibition in experiment [6] was greater than 39%; in experiment [7], less than 16%; in [8], 56%. Moreover, the inhibition result (with Saccharomyces cerevisiae; in the experiment on Oryza sativa; in experiment [1]) was “inactive” each time. Besides, in [9], the Ratio was 5.2. For the same molecule, the figures for the IC50 in experiment [2], in experiment [3] and in experiment [5] were 670 nM, 170 nM and 670 nM, respectively.

In experiment [6], `CCCCCCCCCN[C@H]1[C@H](O)[C@@H](O)[C@H](O)[C@@H](O)[C@H]1OC.Cl` gave an inhibition greater than 39%. Further, the inhibition result (in the experiment with Saccharomyces cerevisiae; in the experiment with Oryza sativa; in experiment [1]; in experiment [4]) was “inactive” in each case. In addition, the Ratio in experiment [9] worked out at 2. Further, the IC50 in experiment [2] came out at 130 nM; in [3], 19 nM; in experiment [5], 130 nM.

With `CCCCCCCCCN[C@@H]1[C@H](O)[C@H](O)[C@@H](O)[C@H](O)[C@H]1O.Cl`, in experiment [6], the inhibition was greater than 39%. Further, the inhibition entry (in the experiment on Saccharomyces cerevisiae; in the experiment with Oryza sativa; in experiment [1]; in experiment [4]) was “inactive” in each case. Further, the Ratio in experiment [9] was determined as 5. For the same molecule, the IC50 in experiment [2] was 80 nM; in [3], 25 nM; in experiment [5], 80 nM.

`CCCCCCCCCO[C@H]1[C@@H](N)[C@H](O)[C@@H](O)[C@H](O)[C@H]1O.Cl` returned an inhibition in experiment [6] greater than 39%. Further, the inhibition result (with Saccharomyces cerevisiae; with Oryza sativa; in experiment [1]; in experiment [4]) was “inactive” each time. The Ratio in experiment [9] was 2.2. For the same molecule, the values for the IC50 in experiment [2], in [3] and in experiment [5] were 450 nM, 120 nM and 450 nM, respectively.

For the molecule `CCCCCCCCCN[C@H]1[C@H](O)[C@@H](O)[C@H](O)[C@@H](O)[C@@H]1O`, the inhibition entry (in the experiment on Saccharomyces cerevisiae; in the experiment on Oryza sativa; in experiment [1]; in experiment [4]) was “inactive” throughout. For the same molecule, the IC50 turned out to be 3900 nM in [2], 780 nM in experiment [3] and 3900 nM in experiment [5].

With `CCCCCCCCCN[C@H]1[C@H](O)[C@@H](O)[C@H](O)[C@@H](O)[C@@H]1OC.Cl`, the inhibition entry (with Saccharomyces cerevisiae; in the experiment on Oryza sativa; in experiment [1]; in experiment [4]) was “inactive” in each case. The IC50 in [2] was 4400 nM; in experiment [3], 670 nM; in experiment [5], 4400 nM.

Turning to `CCCCCCCCCN(CCCCCCCCC)[C@@H]1[C@H](O)[C@H](O)[C@@H](O)[C@H](O)[C@H]1O.Cl`, the inhibition is greater than 39% in [6], less than 16% in [7] and 56% in experiment [8]. Moreover, the inhibition result (with Saccharomyces cerevisiae; in the experiment on Oryza sativa; in experiment [1]) was “inactive” in each case. In addition, the Ratio in [9] was determined as 1.2. Further, the IC50 in [2] came to 1720 nM; in [3], 530 nM; in [5] it was 1720 nM.

Regarding `CCCCCCCCCN[C@H]1[C@H](O)[C@@H](O)[C@H](O)[C@@H](O)[C@H]1OCCCCCCCCC.Cl`, the inhibition was greater than 39% in experiment [6] and 56% in experiment [8]. For the same molecule, the inhibition result (in experiment [7]; in the experiment with Saccharomyces cerevisiae; in the experiment with Oryza sativa; in experiment [1]) was “inactive” each time. The Ratio in [9] is 29. Also, the IC50 in [2] is 4 nM; in experiment [3], 5 nM; in experiment [5], 4 nM.
